The source made the active and inactive calls.
What was measured:
Plasmodium berghei [1] = experiment: Antimalarial activity against Plasmodium berghei KBG173 infected ICR mice (Mus musculus) at 320 mg/kg/day peroral dose from days 3 to 5 post infection; format: functional; conditions: route oral
Procedure, shortened: (§1)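 Modified Thompson test in groups of five ICR mice. Mice were inoculated ip with P. berghei KBG 173-infected erythrocytes on day 0. Compound was suspended in 0.5% hydroxyethylcellulose-0.1% Tween 80 and given orally once daily on days 3-5. Blood smears were read on days 6-31. Cure was defined as alive on day 31 with no parasites in a blood film. Necropsy followed.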

Mus musculus = experiment: Toxicity in Plasmodium berghei KBG173-infected ICR mice (Mus musculus) at 960 mg/kg, perorally for 3 days; format: organism-based; design: dose 960 mg/kg, route oral; conditions: in vivo, po, 72 h
Procedure, shortened: (§2)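 Orally dosed, P. berghei KBG 173-infected ICR mice in groups of five received compound suspended in 0.5% hydroxyethylcellulose-0.1% Tween 80 once daily for three consecutive days. Doses went up to 960 mg/kg. Toxicity was judged by survival and by gross lesions at necropsy.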

Plasmodium falciparum [2] = experiment: Antimalarial activity against chloroquine-sensitive Plasmodium falciparum D6; format: functional, organism-based
Procedure, shortened: (§3)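 In vitro blood-stage assay with P. falciparum clones: D6 (Sierra I/UNC isolate), W2 (Indochina I isolate) and TM91C235 (Southeast Asian isolate). Activity was expressed as IC90.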

Plasmodium falciparum [3] = experiment: Antimalarial activity against multidrug-resistant Plasmodium falciparum TM91C235; format: functional, organism-based; procedure, shortened: as §3
Plasmodium berghei [4] = experiment: Antimalarial activity against Plasmodium berghei KBG173 infected ICR mice (Mus musculus) at 320 mg/kg/day peroral dose from day 3 post infection at day 31 by modified Thompson test; format: functional, organism-based; procedure, shortened: as §1
[5] = Toxicity in Plasmodium berghei KBG173-infected perorally dosed ICR mice (Mus musculus) assessed as maximum tolerated dose; format: organism-based; conditions: in vivo, po; procedure, shortened: as §2
Plasmodium berghei [6] = experiment: Antimalarial activity against Plasmodium berghei KBG173 infected ICR mice (Mus musculus) at 20 mg/kg/day peroral dose from day 3 post infection at day 31 by modified Thompson test; format: functional, organism-based; procedure, shortened: as §1
Plasmodium berghei [7] = experiment: Antimalarial activity against Plasmodium berghei KBG173 infected ICR mice (Mus musculus) assessed at 20 mg/kg/day peroral dose from days 3 to 5 post infection; format: functional; conditions: route oral; procedure, shortened: as §1
[8] = test system: Mycobacterium tuberculosis; experiment: Antitubercular activity against Mycobacterium tuberculosis H37Rv by microplate alamar blue assay; format: functional
Procedure, shortened: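 M. tuberculosis H37Rv was tested at TAACF by microplate Alamar blue assay (MABA). Inhibitory activity was reported as IC90.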

Plasmodium falciparum [9] = experiment: Antimalarial activity against chloroquine-resistant, mefloquine-susceptible Plasmodium falciparum W2; format: functional, organism-based; procedure, shortened: as §3
Plasmodium berghei [10] = experiment: Antimalarial activity against Plasmodium berghei KBG173 infected ICR mice (Mus musculus) assessed at 80 mg/kg/day peroral dose from days 3 to 5 post infection; format: functional; conditions: route oral; procedure, shortened: as §1
[11] = test system: Mycobacterium tuberculosis; experiment: Antitubercular activity against Mycobacterium tuberculosis H37Rv at 6.26 ug/ml by alamar blue assay; format: functional
Procedure, shortened: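 Screened against M. tuberculosis H37Rv at TAACF by Alamar blue assay at a cutoff of 6.26 µg/mL. Active was defined as >90% inhibition.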

[12] = Metabolic stability in mouse liver microsomes assessed as half life; format: ADME, Microsome
[13] = Metabolic stability in human liver microsomes assessed as half life; format: ADME, Microsome

| Compound | Survival (Plasmodium berghei [1]) | Activity (Mus musculus) | IC50 (Plasmodium falciparum [2]) | IC90 (Plasmodium falciparum [2]) | IC50 (Plasmodium falciparum [3]) | IC90 (Plasmodium falciparum [3]) | Activity (Plasmodium berghei [4]) | MTD [5] | Activity (Plasmodium berghei [6]) | Survival (Plasmodium berghei [7]) | IC90 [8] | IC50 (Plasmodium falciparum [9]) | IC90 (Plasmodium falciparum [9]) | Survival (Plasmodium berghei [10]) | inhibition at 6.26 µg/mL [11] | half-life [12] | half-life [13] |
| --- | --- | --- | --- | --- | --- | --- | --- | --- | --- | --- | --- | --- | --- | --- | --- | --- | --- |
| Clc1ccc2c(NCCNCC3CCC4(CC3)OOC3(CCCCC3)OO4)ccnc2c1 | >31 days | Non-toxic | 0.00905 µM | 0.0182 µM | 0.0099 µM | 0.0183 µM | Active | > 960 mg/kg | inactive | 15.8 days | < 0.43 µM | 0.00576 µM | 0.0124 µM | 26.4 days | > 90% |  |  |
| O=C(NCCNc1ccnc2cc(Cl)ccc12)C1CCC2(CC1)OOC1(CCCCC1)OO2 | >31 days | Non-toxic | 0.00233 µM | 0.00375 µM | 0.0037 µM | 0.00738 µM | Active | > 960 mg/kg | inactive | 14.2 days |  | 0.002 µM | 0.00226 µM | 26.2 days | > 90% | > 1 h | > 1 h |
| CC(=O)O[C@H]1C[C@H]2[C@@H]([C@H](OC(C)=O)C[C@@H]3CC4(CC[C@@]32C)OOC2(CCCCC2)OO4)[C@@H]2CC[C@H]([C@H](C)CCC(=O)NCCNc3ccnc4cc(Cl)ccc34)[C@@]12C |  |  | 0.00653 µM | 0.0106 µM | 0.00854 µM | 0.0172 µM |  |  |  |  | 0.4 µM | 0.00447 µM | 0.0107 µM |  | > 90% |  |  |
| C[C@@H]1CC[C@H]2[C@@H](C)C(=O)O[C@@H]3O[C@@]4(C)CC[C@@H]1[C@]32OO4 [ARTEMISININ] |  |  | 0.009 µM | 0.0128 µM | 0.013 µM | 0.0174 µM |  |  |  |  |  | 0.0067 µM | 0.0115 µM |  |  |  |  |
| CC(=O)O[C@H]1C[C@H]2[C@@H]([C@H](OC(C)=O)C[C@@H]3CC4(CC[C@@]32C)OOC2(CCCCC2)OO4)[C@@H]2CC[C@H]([C@H](C)CCCNCCNc3ccnc4cc(Cl)ccc34)[C@@]12C |  |  | 0.0335 µM | 0.103 µM | 0.0302 µM | 0.16 µM |  |  |  |  | 0.33 µM | 0.0229 µM | 0.0303 µM |  | > 90% |  |  |
| CCN(CC)CCCC(C)Nc1ccnc2cc(Cl)ccc12 (configuration not stated) [CHLOROQUINE] |  |  |  | 0.0159 µM |  | 0.264 µM |  |  |  |  |  |  | 0.64 µM |  |  |  |  |
| OC(c1cc(C(F)(F)F)nc2c(C(F)(F)F)cccc12)C1CCCCN1 (configuration not stated) [MEFLOQUINE] |  |  | 0.019 µM | 0.0448 µM | 0.0475 µM | 0.153 µM |  |  |  |  |  | 0.00535 µM | 0.0186 µM |  |  |  |  |

Reference: ChEMBL document CHEMBL1140092, “New chimeric antimalarials with 4-aminoquinoline moiety linked to a tetraoxane skeleton” (J Med Chem, 2008)
